{"data": "Measured values gathered from unrelated publications", "DRD3": "D(3) dopamine receptor (DRD3, Homo sapiens, UniProt P35462)", "SLC6A3": "Sodium-dependent dopamine transporter (SLC6A3, Homo sapiens, UniProt Q01959)", "USP51": "Ubiquitin carboxyl-terminal hydrolase 51 (USP51, Homo sapiens, UniProt Q70EK9)", "CA12": "Carbonic anhydrase 12 (CA12, Homo sapiens, UniProt O43570)", "note": "Protocols differ between the studies behind these lines."}
{"Structure (SMILES)": "O=C(c1cccc(Cl)c1)N1CCN(CCNc2cc(=O)oc3ccccc23)CC1", "target": "DRD3", "read-out": "enzyme activity", "mode": "inhibitor", "concentration": "10 µM", "inhibition [%]": -11.3}
{"Structure (SMILES)": "Clc1ccc(C(c2ccc(Cl)cc2)c2nnnn2CCCCN2CCC(Cc3ccccc3)CC2)cc1", "target": "SLC6A3", "read-out": "transporter uptake", "mode": "inhibitor", "cell line": "HEK293", "concentration": "1 µM", "inhibition [%]": 78.5}
{"Structure (SMILES)": "O=C(O)c1cc(O)c(O)c(O)c1", "target": "USP51", "read-out": "enzyme activity", "mode": "inhibitor", "concentration": "5 µM", "inhibition [%]": 99}
{"Structure (SMILES)": "COc1cc(NC(C)=O)c(Cl)cc1C(=O)Nc1nccs1", "target": "Peroxisome proliferator-activated receptor gamma (PPARG, Homo sapiens, UniProt P37231)", "read-out": "cell-free assay", "concentration": "10 µM", "inhibition [%]": 31.6}
{"Structure (SMILES)": "Clc1ccc(C(c2ccc(Cl)cc2)c2nnnn2CCCCN2CCC(Cc3ccc(Cl)c(Cl)c3)CC2)cc1", "target": "SLC6A3", "read-out": "transporter uptake", "mode": "inhibitor", "cell line": "HEK293", "concentration": "1 µM", "inhibition [%]": 62.6}
{"Structure (SMILES)": "COc1cc(C(C)=O)ccc1O", "target": "USP51", "read-out": "enzyme activity", "mode": "inhibitor", "concentration": "5 µM", "inhibition [%]": 48}
{"Structure (SMILES)": "NS(=O)(=O)c1ccc(CCNCc2ccc(-c3ccccc3F)o2)cc1", "target": "DRD3", "read-out": "enzyme activity", "mode": "inhibitor", "concentration": "10 µM", "inhibition [%]": 44.2}
{"Structure (SMILES)": "CCOC(=O)C1CSc2[nH]c(=O)sc2C1c1cn(-c2ccccc2)nc1-c1ccc(Cl)cc1 (stereo not drawn)", "target": "CA12", "read-out": "enzyme activity", "mode": "inhibitor", "method": "absorbance", "concentration": "1 µM", "inhibition [%]": 73.2}
{"Structure (SMILES)": "CC(C)=CCC[C@](C)(O)[C@H]1CC[C@]2(C)[C@@H]1[C@H](O)C[C@@H]1[C@@]3(C)CC[C@H](O[C@@H]4O[C@H](CO)[C@@H](O)[C@H](O)[C@H]4O[C@@H]4O[C@H](CO)[C@@H](O)[C@H](O)[C@H]4O)C(C)(C)[C@@H]3CC[C@]12C", "target": "USP51", "read-out": "enzyme activity", "mode": "inhibitor", "concentration": "5 µM", "inhibition [%]": 0}
{"Structure (SMILES)": "Fc1ccc(C(c2ccc(F)cc2)c2nnnn2CCCCN2CCC(Cc3ccccc3)CC2)cc1", "target": "SLC6A3", "read-out": "transporter uptake", "mode": "inhibitor", "cell line": "HEK293", "concentration": "1 µM", "inhibition [%]": 92.3}
{"Structure (SMILES)": "CCOC(=O)C1CSc2[nH]c(=O)sc2C1c1cn(-c2ccccc2)nc1-c1ccccc1 (stereo not drawn)", "target": "CA12", "read-out": "enzyme activity", "mode": "inhibitor", "method": "absorbance", "concentration": "0.1 µM", "inhibition [%]": 27.5}
{"Structure (SMILES)": "O=C(OC[C@H]1O[C@@H](OC(=O)c2cc(O)c(O)c(OC(=O)c3cc(O)c(O)c(O)c3)c2)[C@H](OC(=O)c2cc(O)c(O)c(OC(=O)c3cc(O)c(O)c(O)c3)c2)[C@@H](OC(=O)c2cc(O)c(O)c(OC(=O)c3cc(O)c(O)c(O)c3)c2)[C@@H]1OC(=O)c1cc(O)c(O)c(OC(=O)c2cc(O)c(O)c(O)c2)c1)c1cc(O)c(O)c(OC(=O)c2cc(O)c(O)c(O)c2)c1", "target": "USP51", "read-out": "enzyme activity", "mode": "inhibitor", "concentration": "5 µM", "inhibition [%]": 100}
{"Structure (SMILES)": "OC(CNCc1cccc(Oc2nnnn2-c2ccccc2)c1)c1ccccc1 (stereo not drawn)", "target": "DRD3", "read-out": "enzyme activity", "mode": "inhibitor", "concentration": "10 µM", "inhibition [%]": 29.3}
{"Structure (SMILES)": "O=C1c2cccc(O)c2C(=O)c2c(O)cccc21", "target": "USP51", "read-out": "enzyme activity", "mode": "inhibitor", "concentration": "5 µM", "inhibition [%]": 14}
{"Structure (SMILES)": "CC(C)c1ccccc1OCCOCC(O)CN1CCN(c2cccc(C(F)(F)F)c2)CC1 (stereo not drawn)", "target": "DRD3", "read-out": "enzyme activity", "mode": "inhibitor", "concentration": "10 µM", "inhibition [%]": 14.3}
{"Structure (SMILES)": "CCCOC(=O)c1cc(O)c(O)c(O)c1", "target": "USP51", "read-out": "enzyme activity", "mode": "inhibitor", "concentration": "5 µM", "inhibition [%]": 97}
{"Structure (SMILES)": "CCN(CC)CCNC(=O)c1c(C)[nH]c(/C=C2\\C(=O)Nc3ccc(F)cc32)c1C", "target": "Tyrosine-protein kinase Lyn (Lyn, Mus musculus, UniProt P25911)", "read-out": "enzyme activity", "mode": "inhibitor", "concentration": "10 µM", "inhibition [%]": 98}
{"Structure (SMILES)": "Cc1ccc(-c2nn(-c3ccccc3)cc2C2c3sc(=O)[nH]c3SC3C(=O)N(c4ccccc4)C(=O)C32)cc1 (stereo not drawn)", "target": "CA12", "read-out": "enzyme activity", "mode": "inhibitor", "method": "absorbance", "concentration": "10 nM", "inhibition [%]": 13.8}
{"Structure (SMILES)": "O=C1CC(N2CCN(Cc3ccccc3)CC2)C(=O)N1c1ccc2c(c1)OCCO2 (stereo not drawn)", "target": "DRD3", "read-out": "enzyme activity", "mode": "inhibitor", "concentration": "10 µM", "inhibition [%]": -26}
{"Structure (SMILES)": "O=C1NC(=S)C(=Cc2cn(-c3ccccc3)nc2-c2ccc(Br)cc2)S1", "target": "CA12", "read-out": "enzyme activity", "mode": "inhibitor", "method": "absorbance", "concentration": "10 µM", "inhibition [%]": 49.8}
{"Structure (SMILES)": "O=C1/C(=C2\\Nc3ccccc3C2=O)Nc2ccccc21", "target": "USP51", "read-out": "enzyme activity", "mode": "inhibitor", "concentration": "5 µM", "inhibition [%]": 36}
